Screening results deposited in PubChem by several laboratories.
In the library only some 9.2% were active in any assay of this set; here they are far more common.
Autophagy mod – alters autophagy in cells; AID 463193; calls only at 10 µM (by protocol); 190,000 tested, 0.98% active; MEF GFP-LC3 puncta imaging; test concentration mostly 10 µM;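 active = percentage of spot-positive cells more than 3 SD above its plate mean, without a fluorescence outlier flag or 80% toxicity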;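 note: spot-positive cell cutoff set from DMSO-treated cells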
Dynein transport – dynein cargo transport inhibition. z-score, hits read low. 220,000 tested, 0.47% active. 3617.4 mouse cells, GR-EGFP nuclear translocation imaging; test concentration mostly 20 µM; stimulated with dexamethasone, 1 µM; hits give low values. AID 1381;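 active = plate z-score of nuclear minus cytoplasmic receptor signal below a set negative limit, without overly bright fluorescence or cell loss, cut at about -3.5 in these data, passing the limit was not always enough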;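 note: z-score of nuclear minus cytoplasmic ring GR-EGFP intensity difference per well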
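Buffer or medium – tet-free medium with charcoal-stripped serum · Signal – automated 10x imaging of fixed Hoechst-stained cells · Also added – dexamethasone agonist, 1.0 µM final, for 30 min · Incubation – induction 48 h, compound 1 h, agonist 30 min · Read-out – GR-EGFP nuclear translocation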
Lmaj promast – inhibitors of Leishmania major promastigote growth; Leishmania major promastigotes, resazurin fluorescence viability; inhibition, % at 10 µM; 200,000 tested, 9% active; AID 1063; in the data active = inhibition above about 50%;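 note: promastigotes grown with compound for 44 hours at 28 °C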
PTEN del growth – PTEN-deleted cell growth suppression. HCT116 PTEN-null viability, CellTiter-Glo, 60 h; hits give low values. viability, % at 10 µM. 140,000 tested, 1.2% active;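 active = viability at or below a set limit, 4 SD under the median of all tested compounds, cut at about 3.7% in these data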;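 note: PTEN knockout HCT116 line with beta catenin targeted HCT116 as companion control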
HCT116 bCat-KO – beta-catenin-lacking colon tumor cell growth suppression. 140,000 tested, 1.5% active. HCT116 beta-catenin knockout viability, CellTiter-Glo, 60 h; hits give low values. AID 818. viability, % at 10 µM;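 active = viability at or under a set limit, the compound median less 4 SD, cut at about 6% in these data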;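 note: 0% = Hyamine 1622 control at 20 µM and 100% = untreated cell control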
Starred values were filed as active, the others as inactive; i = inactive; x = no result shown; + = active, no number.

SMILES	Autophagy mod	Dynein transport	Lmaj promast	PTEN del growth	HCT116 bCat-KO
CCOC(=O)c1cc(C#N)c(N2CCN(C)CC2)nc1-c1ccccc1	i	0.141	89.2*	x	x
CC(C)(C)c1ccc(OCCCC(=O)Nc2ccc(S(N)(=O)=O)cc2)cc1	i	1.62	73.2*	x	x
CCOc1cc(S(=O)(=O)NC2CC2)c(OCC)cc1-n1cnnn1	i	-1.26	-4.5	108.5	92.0
COc1ccc2c(c1)c(CC(=O)OCC(N)=O)c(C)n2C(=O)c1ccc(Cl)cc1	x	-0.159	x	x	x
COc1ccc(C(=O)N/N=C/c2cc(Br)ccc2O)cc1OC	x	-0.762	x	x	x
CCN(CC)S(=O)(=O)c1cccc(C(=O)Nc2cc3oc4ccccc4c3cc2OC)c1	i	-0.42	79.8*	90.6	78.9
O=C(Nc1cccnc1)c1ccc(-c2ccc(Cl)cc2)o1	+	0.237	13.9	x	x
O=C(c1ccc(S(=O)(=O)c2ccccc2Cl)c([N+](=O)[O-])c1)N1CCN(Cc2ccccc2)CC1	i	-1.06	76.3*	9.2	4.9*
Cc1ccc(CC2SC(=Nc3ccccc3)N(c3ccccc3)C2=O)cc1 (stereo not given)	i	-0.853	53.0*	70.5	83.4
COc1cc(CNC(C)C)c(Br)cc1OC1CCCC1	i	0.277	5.7	x	x
O=C(CCc1ccccc1)Nc1ccc(S(=O)(=O)N2CCCC2)cc1	i	0.671	0.0	x	x
COCCN1CN(S(=O)(=O)c2ccccc2)c2nc3ccccc3nc21	i	0.636	7.1	90.5	100.0
CCc1c(O)c(/C(C)=N\O)c(=O)n(-c2ccccc2)c1-c1ccccc1	i	0.661	67.3*	94.0	91.1
CCN(CC)CC#CCC(O)(c1ccccc1)c1ccc(Br)cc1 (stereo not given)	i	-0.617	45.6	x	x
CN(/C=C/c1c([N+](=O)[O-])c(=O)n(C)c(=O)n1C)c1ccccc1	i	-0.871	20.4	x	x
c1ccc(COc2cccc(CNCc3ccccn3)c2)cc1	i	1.2	96.5*	x	x
COc1ccc(-c2nc(-c3cccc(C)c3)nc(N3CCN(C)CC3)c2C#N)cc1	i	1.6	85.9*	17.2	26.2
Cc1cccc(OCC(=O)Nc2cc(C)on2)c1	i	-0.872	-2.9	95.8	97.8
COCCn1c(=N)c(C(=O)NCCc2ccc(OC)cc2)cc2c(=O)n3cccc(C)c3nc21	i	1.81	4.9	18.8	22.8
CC(C(=O)NN=C(c1ccccc1)c1ccccc1)N1CCOCC1 (stereo not given)	i	-0.22	-8.5	x	x
CN1C2CCC1/C(=C\c1ccccc1)C(=O)/C2=C\c1ccccc1	i	-1.39	93.8*	8.3	8.1
Cc1cccc(N2CCN(c3ccc(N4C(=O)CCCC4=O)cc3[N+](=O)[O-])CC2)c1C	i	2.19	57.6*	81.7	90.9
Cc1ccc(NC(=O)C(C)S)cc1 (stereo not given)	x	0.198	x	x	x
Cc1cc(C(=O)CCl)c(C)n1-c1cccc([N+](=O)[O-])c1	i	-3.01	100.7*	x	x
COc1ccc(S(=O)(=O)N2CCN(S(=O)(=O)c3ccc4c(c3)OCCO4)CC2)cc1	i	-0.636	-4.9	91.1	92.7
SMILES	Autophagy mod	Dynein transport	Lmaj promast	PTEN del growth	HCT116 bCat-KO
O=C(CSc1nc(-c2cccs2)cc(C(F)(F)F)n1)Nc1cc(OCC(F)(F)C(F)F)cc([N+](=O)[O-])c1	i	0.117	84.3*	42.6	51.0
COc1ccc(NC(=S)N(CCCN2CCC(C)CC2)Cc2cccs2)cc1Cl	i	1.14	99.2*	x	x
CC(=O)c1cccc2c(O)c(C3=Nc4ccccc4C3=O)[nH]c12	i	-0.434	99.3*	35.5	38.2
O=C(/C=C/c1ccccc1)N1CCN(CCN2C(=O)c3cccc4cccc(c34)C2=O)CC1	i	1.12	99.7*	77.4	71.2
O=C(NC(=S)Nc1ccc(N2CCCCC2)cc1)c1ccc2c(c1)OCCO2	i	1.76	64.5*	80.7	89.0
Cc1ccc[n+](CC2OCc3ccccc3CO2)c1	i	-0.307	-2.9	x	x
CN1CCN(S(=O)(=O)c2ccc(NC(=S)NC(=O)C3CCCC3)cc2)CC1	i	0.146	7.1	x	x
Cc1ccc(C(=O)c2ccccc2C(=O)OCC(=O)Nc2ccc(SC(F)F)cc2)cc1	i	-0.299	66.1*	67.7	71.5
O=c1oc2cc(OCc3ccc(C(F)(F)F)cc3)ccc2cc1-c1ccccn1	i	0.746	1.3	69.6	74.9
CCCN1CCN(CCCNC(=O)Cn2nc(-c3ccccc3)ccc2=O)CC1	i	-0.863	-2.6	102.7	101.7
C(=C\c1ccccc1)/CN1CCN(Cc2nc(Cc3ccccc3)no2)CC1	i	0.0899	79.7*	x	x
CC1=NN(c2nc(-c3ccc(C)cc3)cs2)C(=O)C1N=Nc1cccc(C)c1 (stereo not given)	i	-0.141	85.9*	82.8	87.0
COc1ccc(OC)c(-c2csc(NC(=O)CSc3ccccc3)n2)c1	i	-0.16	77.2*	101.7	94.1
O=C(NC(Cc1c[nH]c2ccccc12)C(=O)NCCCN1CCOCC1)c1cccs1 (stereo not given)	i	-0.377	-2.9	x	x
CC(=O)c1ccc(OCCCC(=O)Nc2cccc(S(=O)(=O)N(C)C)c2)cc1	i	1.41	58.4*	100.6	93.2
O=C1COc2ccc(N3C(=O)C=CC3=O)cc2N1	i	-4.02*	-1.5	x	x
CC(C)(C)c1ccc(/C=C/C(=O)Nc2ccncc2)cc1	i	1.63	87.7*	41.9	37.0
O=C(/C=C/c1cccnc1)c1ccc(NC(=O)c2cccc(Br)c2)cc1	i	-0.141	99.1*	3.6*	5.7*
CCCC(C)C(=O)Nc1nc(C)c(-c2csc(Nc3ccccc3OC)n2)s1 (stereo not given)	i	-0.254	95.5*	79.4	77.3
O=C(N/N=C\c1ccccn1)c1ccccc1O	i	-0.182	69.1*	x	x
CCN(CC)S(=O)(=O)c1ccc(C)c(NC(=O)CN2CCN(Cc3ccccc3)CC2)c1	x	3.03	x	x	x
Cc1cc(NC(=O)c2ccc3c(c2)C(=O)N(C2CCCCC2)C3=O)no1	+	1.75	-4.4	9.2	8.8
Cn1c(SCC(=O)NCCc2ccccc2)nc2c([nH]c3ccccc32)c1=O	i	1.33	93.4*	x	x
CCOc1ccc(S(=O)(=O)N2CCOCC2)cc1[N+](=O)[O-]	i	-1.07	-0.5	x	x
Cc1cccc(CN2C(=O)N/C(=C/c3ccc(C)s3)C2=O)c1	+	-1.89	8.3	45.7	44.1
Cc1ccc(C)c(SCC(=O)OCC(=O)N2CC(C)OC(C)C2)c1 (stereo not given)	i	-1.1	-7.8	x	x
CCn1c(SCc2cccc(F)c2)nc2c(c1=O)SCC2	i	-0.0783	7.7	x	x
